A selection: hits, their analogues and other compounds. The true share with any hit is near 12%.
b-catenin transl – beta-catenin nuclear translocation modulation; 0.3% of 190,000 active; nuclear translocation activity, % at 5 µM; HeLa beta-catenin nuclear translocation, immunofluorescence imaging;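 active means nuclear translocation activity above 50% at 5 µM, with a well cell count of 50 or more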;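 further: per-cell ratio of nuclear to cytoplasmic median beta-catenin stain intensity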
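Test system: human HeLa cells, endogenous beta-catenin. Times: 24 h compound exposure, 37°C. Measured by: beta-catenin immunofluorescence imaging with DAPI.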
CHOP inh – inhibitors of CHOP induction in ER stress response. 3.8% of 220,000 active. CHO-K1 CHOP-promoter luciferase, tunicamycin-induced, 15-18 h. inhibition, % at 10 µM;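 active means compounds that reduced the stress-induced luciferase reporter signal by more than about 70% of percent inhibition, limit read from the data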
Autophagy HCS – autophagy modulation, high-content screen. MEF GFP-LC3 puncta imaging; test concentration mostly 10 µM. calls only at 10 µM (by protocol). 0.98% of 190,000 active. AID 463193;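 active means percentage of spot-positive cells more than 3 SD above its plate mean, without a fluorescence outlier flag or 80% toxicity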
L major viab – Leishmania major promastigote growth inhibition; 9% of 200,000 active; inhibition, % at 10 µM; AID 1063; Leishmania major promastigotes, resazurin fluorescence viability; in the data active means inhibition above about 50%;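 further: promastigotes grown with compound for 44 hours at 28 °C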
MT stabilizer – microtubule stabilizers in HeLa cells; % tubulin-high responders, % at 10 µM; HeLa tubulin immunostaining HCS, 24 h; share of cells brighter than vehicle mean+2SD; 0.83% of 200,000 active;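 active means plate Z-score above 3 for both tubulin-high and condensed-nucleus cell shares, with cell loss under 80%, at 10 µM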;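 further: anti alpha tubulin signal scored within the nucleus-defined area of each cell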
Dynein transport – dynein cargo transport inhibition. 3617.4 mouse cells, GR-EGFP nuclear translocation imaging; test concentration mostly 20 µM; stimulated with dexamethasone, 1 µM; active compounds read low. z-score, hits read low. 0.47% of 220,000 active. AID 1381;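 active means plate z-score of nuclear minus cytoplasmic receptor signal below a set negative limit, without overly bright fluorescence or cell loss, cut at about -3.5 in these data, passing the limit was not always enough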;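 further: z-score of nuclear minus cytoplasmic ring GR-EGFP intensity difference per well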
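Buffer or medium: tet-free, stripped-serum medium; reagent: dexamethasone at 1.0 µM final, 30 min; incubation: 48 h induction, 1 h compound, 30 min dex at 37 °C; measured by: formaldehyde fixation, Hoechst nuclear stain, 10x automated fluorescence imaging; read-out: nuclear-to-cytoplasmic GR-EGFP distribution per well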
Each line names hits and unclear results; the compound was inactive in the other large screens; ! = a repeat was not active.

COc1ccc(NC(=O)c2sc3nc(Cc4ccccc4)cc(C(F)(F)F)c3c2N)cc1OC	none
CCCCCCOC(=O)C(C#N)c1nc2ccccc2nc1N1CCN(C)CC1 (stereo not given)	L major viab 54
Cc1cccc(-c2nnc3n2N=C(c2ccc(Br)cc2)CS3)c1	none (no result: CHOP inh, Autophagy HCS, L major viab, MT stabilizer, Dynein transport)
CC(=O)C1=C(C)NC(SCSc2ccccc2)=C(C#N)C1c1cccnc1 (stereo not given)	L major viab 99.9
Cc1ccccc1NC(=S)NC(C)CCc1ccccc1 (stereo not given)	L major viab 62
O=S(=O)(N1CCCCC1)n1c(Cc2ccccc2)nc2ccccc21	L major viab 54
CN(Cc1ccccc1)CC(O)COc1ccc(CNCCOc2cccnc2)cc1 (stereo not given)	L major viab 84
CCCN(CCC)C(=O)Cn1c(=O)c2sccc2n2c(=S)sc(-c3ccccc3)c12	Autophagy HCS active
O=c1cc(CSc2nnc(COc3cccc4ccccc34)o2)c2ccccc2[nH]1	none (no result: Autophagy HCS, L major viab, MT stabilizer)
CCOP(=O)(OCC)C(Nc1cccc(C(F)(F)F)c1)c1ccc(F)cc1 (stereo not given)	none
Cc1nc(-c2ccccn2)nc(SCC(=O)c2ccccc2)c1Cl	none (no result: Autophagy HCS, L major viab, MT stabilizer)
O=C(CSc1nc2ccsc2c(=O)n1CC1CCC(C(=O)O)CC1)c1ccc(F)cc1 (stereo not given)	none
Cc1csc2nc(=O)c3ccccc3n12	none (no result: b-catenin transl)
COc1cc2c(C#N)c(N3CCN(C)CC3)nc(N)c2c(N)n1	L major viab 100
Cc1sc(NC(=O)c2ccco2)c(CN2CCN(Cc3ccccc3)CC2)c1C	none
O=C(NC1CCCCCC1)c1c2c(nc3ccccc13)CCN(Cc1ccccc1)C2	none
COC(=O)c1c([N+](=O)[O-])c(OC)c(OC)c(OC)c1[N+](=O)[O-]	none
NC(=O)OCC(COC(N)=O)c1ccccc1	CHOP inh 97!
COc1ccc(NS(=O)(=O)c2cc(NC(=O)C3CC3)ccc2N2CCCCC2)cc1	L major viab 55.8
COc1ccc(N2CCN(C(=O)CCCCCn3c(=O)[nH]c4ccsc4c3=O)CC2)cc1	none
O=C(NCCc1ccccc1)C(=O)N/N=C/c1ccc2c(c1)OCO2	CHOP inh 95
COCCN(C(=S)Nc1c(C)cccc1C)C(C)c1cccnc1 (stereo not given)	none
CC(=O)Nc1ccc(Oc2sc(C(=O)c3ccccc3)c(N)c2C#N)cc1	L major viab 98
CN(C)CC/C=C1/c2ccccc2Sc2c(O)cc(Cl)cc21	L major viab 98
CCOC(=O)C(CCCOc1ccc(C)cc1)C(=O)OCC	CHOP inh 95 (no result: b-catenin transl)
CCOc1ccc(C(=O)N/N=C/c2c(C)[nH]c(=O)[nH]c2=O)cc1	none (no result: Autophagy HCS, L major viab, MT stabilizer)
COc1cccc(NC(=O)/C=C/c2ccccc2[N+](=O)[O-])c1	none
COc1ccc(C(=O)NC(=S)Nc2cccc(S(=O)(=O)N3CCOCC3)c2)cc1	MT stabilizer 22.4
O=C(Cc1ccccc1)N/N=C/c1ccc(-c2ccc([N+](=O)[O-])cc2)o1	Autophagy HCS active
COC(=O)c1ccc(NC(=O)C(=O)N2CCN(C(=S)Nc3cccc(OC)c3)CC2)cc1	L major viab 71.6
CCn1cc(C(=O)O)c(=O)c2cc(F)c(N/N=C/c3ccccc3)cc21	CHOP inh 103
O=C(CS(=O)(=O)c1cn(Cc2ccc(Cl)cc2)c2ccccc12)N1CCCC1	none (no result: b-catenin transl)
COc1ccc(S(=O)(=O)N(NC2=NS(=O)(=O)c3ccccc32)C(=O)C(C)C)cc1	none
CCCCc1ccc(NC(=O)CSCc2cc(=O)[nH][nH]2)cc1	none
CC(=O)Nc1cccc(OCCCNC(=O)c2cccc3ccccc23)c1	none (no result: Autophagy HCS, L major viab, MT stabilizer)
CC1CCCN(c2nc3nonc3nc2Nc2ccccc2F)C1 (stereo not given)	none
CN(C)CCCN(Cc1cc2cc3c(cc2[nH]c1=O)OCO3)C(=S)Nc1cccc(Cl)c1	L major viab 93 (no result: MT stabilizer)
Cn1c(SCc2ccccc2)nc(C(F)(F)F)cc1=O	none
O=C(O)CCC(=O)N1N=C(c2c(-c3ccccc3)c3cc(Cl)ccc3[nH]c2=O)CC1c1ccco1 (stereo not given)	none (no result: b-catenin transl)
CCN(CC)N=Nc1ccc(C(=O)O)cc1	L major viab 68.6 (no result: b-catenin transl)
Clc1ccc2nc(-c3ccccc3)c(CN3CCOCC3)n2c1	L major viab 60
CCCn1ncc(CN2CCC(CO)(Cc3ccc(OC)cc3)CC2)c1C	none
Cc1ccc(-c2nnc(N3CCC(C)CC3)c3ccccc23)cc1	CHOP inh 84.3
COc1ccc(OC)c(NC(=O)CSc2ncccc2C(=O)O)c1	none (no result: b-catenin transl)
COCCCN1CN=C(Nc2nc3ccccc3o2)NC1	none
COc1cc(C(=O)NCC(c2cccnc2)N2CCN(C)CC2)cc(OC)c1OC (stereo not given)	none (no result: b-catenin transl)
CC1=CC(C)(C)Nc2ccc(OC(=O)CN3C(=O)CCC3=O)cc21	L major viab 100
O=C(COc1cccc2ccccc12)NCc1cccnc1	none
O=C(COc1ccc(Cl)cc1Cl)NCCCN1CCOCC1	L major viab 94
CC(C)C(C)(C#N)NC(=O)CSc1nnc(C(F)(F)F)n1C (stereo not given)	none
COc1cc(C(C[N+](=O)[O-])c2c(-c3ccccc3)cc3ccccn23)cc(OC)c1OC (stereo not given)	L major viab 93
CC(=O)Nc1ccccc1OCC(=O)NCCC1=CCCCC1	none
O=C(CN1CCN(S(=O)(=O)c2ccccc2F)CC1)Nc1ccccc1C(=O)c1ccccc1	none
Cc1ccc(NC(=O)CSc2ccccc2NC(=O)c2cccc(Cl)c2)cc1Cl	none
Cc1nnsc1C(=O)NNC(=O)c1cccc2ccccc12	none (no result: Autophagy HCS, L major viab, MT stabilizer)
Cc1ccc(SCCNC(=O)/C=C/c2ccc([N+](=O)[O-])cc2)cc1	L major viab 62
CCOC(=O)C1=C(Cn2cnc3ccccc32)NC(=O)NC1c1cc(C)ccc1C (stereo not given)	CHOP inh 89 (no result: b-catenin transl)
O=C(CCNC(=O)c1ccccc1)Nc1cccnc1	none
CCCc1cc(=O)n2c([nH]c3ccccc32)c1C#N	none
CC(C)CNC(=S)NC1CC2CCCC(C1)N2Cc1cccs1 (stereo not given)	L major viab 94.3
O=C(Nc1ccc(Cl)c(Cl)c1)N(CCCN1CCOCC1)Cc1cccs1	none (no result: b-catenin transl)
CCCCC(=O)Nc1ccc(NC(=S)NC(=O)c2ccco2)cc1OC	none (no result: Autophagy HCS, L major viab, MT stabilizer)
CN(C)S(=O)(=O)c1ccc(N2CCCC2)c(C(=O)Nc2nc(-c3cc(F)ccc3F)cs2)c1	L major viab 84 (no result: b-catenin transl)
COc1ccccc1-n1nnnc1SCC(=O)Nc1cc(C)on1	CHOP inh 70.2 (no result: b-catenin transl)
S=C(NC1CCCC1)N1CCN(c2ccc(Cl)cc2)CC1	none
